Test results published in ChEMBL document CHEMBL3763106, “Glucose-derived spiro-isoxazolines are anti-hyperglycemic agents against type 2 diabetes through glycogen phosphorylase inhibition” (Eur J Med Chem, 2016).
Active and inactive are the calls of the source. The calls are words filed in the database; no cut-off is given here.

Key:
[1] = target: T1, Glycogen phosphorylase, liver form (Rattus norvegicus, UniProt P09811); assay: Inhibition of glycogen phosphorylase in Wistar rat hepatocytes assessed as decrease in glucagon stimulated glucose release after 3 hrs by glucose oxidase method; type: cell-based, Hepatocyte
T1 sequence (P09811 whole entry): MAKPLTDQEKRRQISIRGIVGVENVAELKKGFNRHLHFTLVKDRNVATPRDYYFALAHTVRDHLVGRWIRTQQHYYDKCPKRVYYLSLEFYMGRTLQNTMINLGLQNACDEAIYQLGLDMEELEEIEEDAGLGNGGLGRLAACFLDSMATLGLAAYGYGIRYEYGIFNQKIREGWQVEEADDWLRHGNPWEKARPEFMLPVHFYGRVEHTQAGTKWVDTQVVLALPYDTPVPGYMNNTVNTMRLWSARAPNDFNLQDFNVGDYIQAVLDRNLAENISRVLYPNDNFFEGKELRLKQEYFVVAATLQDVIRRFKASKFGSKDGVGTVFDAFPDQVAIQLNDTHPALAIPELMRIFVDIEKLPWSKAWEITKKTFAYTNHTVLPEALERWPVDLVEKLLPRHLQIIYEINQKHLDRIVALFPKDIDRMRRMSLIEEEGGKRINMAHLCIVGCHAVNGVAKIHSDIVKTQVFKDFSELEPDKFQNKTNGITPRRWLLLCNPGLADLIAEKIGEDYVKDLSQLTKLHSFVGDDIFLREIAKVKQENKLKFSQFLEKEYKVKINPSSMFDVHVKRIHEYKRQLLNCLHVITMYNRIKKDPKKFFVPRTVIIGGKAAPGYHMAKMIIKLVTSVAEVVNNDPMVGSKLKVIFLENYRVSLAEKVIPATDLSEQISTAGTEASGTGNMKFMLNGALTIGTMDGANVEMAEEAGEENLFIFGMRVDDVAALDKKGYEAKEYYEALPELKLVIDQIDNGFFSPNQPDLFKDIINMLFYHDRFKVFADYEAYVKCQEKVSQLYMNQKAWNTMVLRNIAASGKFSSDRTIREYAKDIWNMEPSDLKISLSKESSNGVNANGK
How it was run: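 Hepatocytes from male Wistar rats (160-220 g) isolated by two-step perfusion, viability >75%. Seeded at 830,000 cells/well, then cultured 24 h with 100 nM dexamethasone. Incubated 3 h in Hepes-bicarbonate buffer pH 7.4 with 0.1% BSA, 100 nM glucagon and inhibitor at several concentrations. Supernatant glucose measured by glucose oxidase (A492). IC50 taken from % of glucagon-stimulated value, mean of three independent experiments.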

[2] = target: T2, Glycogen phosphorylase, liver form (Homo sapiens, UniProt P06737); assay: Inhibition of glycogen phosphorylase in human hepatocytes assessed as decrease in glucagon stimulated glucose release after 3 hrs by glucose oxidase method; type: cell-based, Hepatocyte
T2 sequence (P06737 whole entry): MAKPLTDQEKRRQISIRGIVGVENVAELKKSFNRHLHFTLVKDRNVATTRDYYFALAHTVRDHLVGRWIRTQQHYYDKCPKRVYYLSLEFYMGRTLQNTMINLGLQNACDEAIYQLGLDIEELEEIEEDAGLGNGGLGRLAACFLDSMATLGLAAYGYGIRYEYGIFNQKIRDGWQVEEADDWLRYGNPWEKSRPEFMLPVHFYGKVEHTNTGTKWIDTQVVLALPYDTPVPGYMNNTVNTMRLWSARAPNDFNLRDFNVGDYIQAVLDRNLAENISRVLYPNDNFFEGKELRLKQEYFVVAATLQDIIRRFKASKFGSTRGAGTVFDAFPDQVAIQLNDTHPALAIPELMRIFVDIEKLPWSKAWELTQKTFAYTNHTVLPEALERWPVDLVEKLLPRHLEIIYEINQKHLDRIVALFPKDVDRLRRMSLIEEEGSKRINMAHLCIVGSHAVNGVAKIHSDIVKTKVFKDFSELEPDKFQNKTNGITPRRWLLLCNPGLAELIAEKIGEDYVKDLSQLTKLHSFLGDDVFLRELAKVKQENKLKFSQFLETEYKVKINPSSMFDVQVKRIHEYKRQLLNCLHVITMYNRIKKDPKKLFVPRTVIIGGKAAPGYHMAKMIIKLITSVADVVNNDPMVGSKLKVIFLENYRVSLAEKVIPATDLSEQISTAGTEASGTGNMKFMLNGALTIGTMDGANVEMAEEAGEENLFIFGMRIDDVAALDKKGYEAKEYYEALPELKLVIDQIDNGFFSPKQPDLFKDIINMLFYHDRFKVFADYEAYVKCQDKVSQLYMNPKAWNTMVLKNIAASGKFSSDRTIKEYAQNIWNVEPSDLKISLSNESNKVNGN
How it was run: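 Human hepatocytes isolated by two-step perfusion of surgical liver pieces and seeded at 1×10⁶/well. Glycogen-loaded for 20 h in medium containing insulin, dexamethasone and 4.5 g/L glucose. Then 3 h in glucose-free DMEM with 100 nM glucagon and inhibitor at several concentrations. Supernatant glucose measured by glucose oxidase (A492). IC50 from % of glucagon-stimulated value, triplicates across 3-5 cultures.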

[3] = target: T2, Glycogen phosphorylase, liver form; assay: Inhibition of glycogen phosphorylase in human hepatocytes assessed as glucagon stimulated glycogen content after 3 hrs by colorimetric GOD method; type: cell-based, Hepatocyte
How it was run: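 Human hepatocytes, glycogen-loaded 20 h, then 3 h in glucose-free DMEM with 100 nM glucagon and inhibitor. Washed cells digested with amyloglucosidase (0.75 UI/mL, acetate pH 4.8) for 2 h at 40 °C. Released glucose quantified by glucose oxidase. IC50 from % of glucagon-stimulated glycogen, triplicates across 3-5 cultures.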

[4] = target: T3, Glycogen phosphorylase, muscle form (Oryctolagus cuniculus, UniProt P00489); assay: Inhibition of rabbit muscle glycogen phosphorylase b
T3 sequence (P00489 whole entry): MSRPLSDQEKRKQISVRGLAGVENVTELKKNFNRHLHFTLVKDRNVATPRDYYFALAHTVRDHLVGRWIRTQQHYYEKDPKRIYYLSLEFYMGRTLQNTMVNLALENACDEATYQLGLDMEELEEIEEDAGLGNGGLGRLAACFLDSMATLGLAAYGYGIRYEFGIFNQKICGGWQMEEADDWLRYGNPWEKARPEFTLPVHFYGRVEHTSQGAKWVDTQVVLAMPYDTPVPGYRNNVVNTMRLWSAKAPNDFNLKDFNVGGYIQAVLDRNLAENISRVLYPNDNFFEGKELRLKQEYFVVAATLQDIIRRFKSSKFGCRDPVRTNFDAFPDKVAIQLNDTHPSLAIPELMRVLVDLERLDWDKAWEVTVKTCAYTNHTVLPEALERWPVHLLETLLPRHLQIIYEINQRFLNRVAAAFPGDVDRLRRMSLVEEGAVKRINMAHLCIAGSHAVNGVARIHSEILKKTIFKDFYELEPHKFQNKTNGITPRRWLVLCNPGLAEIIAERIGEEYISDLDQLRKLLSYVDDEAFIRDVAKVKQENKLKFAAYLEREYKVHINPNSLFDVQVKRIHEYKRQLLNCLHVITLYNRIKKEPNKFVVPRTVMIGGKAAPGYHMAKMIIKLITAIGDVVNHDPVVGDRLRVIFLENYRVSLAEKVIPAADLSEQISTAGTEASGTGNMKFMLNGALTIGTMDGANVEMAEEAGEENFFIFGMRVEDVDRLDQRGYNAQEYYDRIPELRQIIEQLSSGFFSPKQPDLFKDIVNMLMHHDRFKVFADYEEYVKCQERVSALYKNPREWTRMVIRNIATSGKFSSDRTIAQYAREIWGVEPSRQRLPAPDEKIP

Rattus norvegicus [5] = assay: Anti-hyperglycemic activity in Zucker fa/fa rat model assessed as decrease in liver glucose production at 7.5 mg/kg, po administered as single dose for 20 mins followed by glucagon challenge measured for 45 mins by glucose oxidase method; type: functional; set-up: scale not given: the % may be the effect or the level left
How it was run: (§1)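 Acute glucagon challenge in male Zucker fa/fa rats, 10-13 weeks old, 3 treated and 3 vehicle per experiment. Single oral dose (7.5-90 mg/kg range; vehicle 4-5 mL/kg po) given 65 min before the final blood glucose reading. Glucagon 200 µg/kg SC. Tail-vein plasma taken at 0, 10, 20 and 45 min, glucose by glucose oxidase. Hepatic glucose production read as 45-min AUC.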

Rattus norvegicus [6] = assay: Anti-hyperglycemic activity in Zucker fa/fa rat model assessed as decrease in liver glucose production at 15 mg/kg, po administered as single dose for 20 mins followed by glucagon challenge measured for 45 mins by glucose oxidase method; type: functional; set-up: scale not given: the % may be the effect or the level left; how it was run: as §1
Rattus norvegicus [7] = assay: Anti-hyperglycemic activity in Zucker fa/fa rat model assessed as decrease in liver glucose production at 30 mg/kg, po administered as single dose for 20 mins followed by glucagon challenge measured for 45 mins by glucose oxidase method; type: functional; set-up: scale not given: the % may be the effect or the level left; how it was run: as §1
Rattus norvegicus [8] = assay: Anti-hyperglycemic activity in Zucker fa/fa rat model assessed as decrease in liver glucose production at 60 mg/kg, po administered as single dose for 20 mins followed by glucagon challenge measured for 45 mins by glucose oxidase method; type: functional; set-up: scale not given: the % may be the effect or the level left; how it was run: as §1
Rattus norvegicus [9] = assay: Anti-hyperglycemic activity in Zucker fa/fa rat model assessed as decrease in hepatic glucose production at 30 mg/kg, po administered for 4 days followed by glucagon challenge for 2 days measured for 45 mins; type: functional; set-up: scale not given: the % may be the effect or the level left
How it was run: (§2)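 Male Zucker fa/fa rats, 10-13 weeks old, after 5 days of stabilization; 3 dosed and 3 vehicle controls. Daily oral dosing at 30 mg/kg for 4 days, then glucagon challenge (200 µg/kg, scapular SC). Tail-vein blood taken at 0, 10, 20 and 45 min. Plasma glucose by glucose oxidase, insulin by radioimmunoassay, each expressed as delta from basal. Glucose output given as 45-min AUC.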

Rattus norvegicus [10] = assay: Anti-hyperglycemic activity in glucagon challenged Zucker fa/fa rat model assessed as decrease in insulinemia at 30 mg/kg, po administered for 6 days measured for 60 mins post last dose by OGTT relative to control; type: functional, organism-based
How it was run: (§3)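 Zucker fa/fa rats received 30 mg/kg po daily for 6 days, with a glucagon challenge after day 4. They were then fasted overnight and given an OGTT (glucose 3 g/kg). Tail-vein plasma glucose measured by glucose oxidase and insulin by radioimmunoassay, each expressed as delta from basal per rat.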

Rattus norvegicus [11] = assay: Anti-hyperglycemic activity in glucagon challenged Zucker fa/fa rat model assessed as decrease in glycaemia at 30 mg/kg, po administered for 6 days measured for 60 mins post last dose by OGTT relative to control; type: functional, organism-based; how it was run: as §3
Rattus norvegicus [12] = assay: Anti-hyperglycemic activity in po dosed Zucker fa/fa rat model assessed as decrease in liver glucose production administered 20 mins followed by glucagon challenge measured for 45 mins by glucose oxidase method; type: functional, organism-based; how it was run: as §1
Rattus norvegicus [13] = assay: Anti-hyperglycemic activity in Zucker fa/fa rat model assessed as decrease in insulin output at 30 mg/kg, po administered for 4 days followed by glucagon challenge for 2 days measured for 45 mins; type: functional, organism-based; how it was run: as §2
[14] = target: T3, Glycogen phosphorylase, muscle form; assay: Competitive inhibition of rabbit muscle glycogen phosphorylase b by Lineweaver-Burk plot analysis in presence of glucose 1-phosphate

IC50 [1] [µM]	IC50 [2] [µM]	IC50 [3] [µM]	IC50 [4] [µM]	Compound	other results
13.6	2.5	2.38	–	CC(=O)OC[C@H]1O[C@@]2(CC(c3ccc4ccccc4c3)=NO2)[C@H](OC(C)=O)[C@@H](OC(C)=O)[C@@H]1OC(C)=O	–
> 100	> 100	> 100	325	COc1cc(OC)cc(C2=NO[C@@]3(C2)O[C@H](CO)[C@@H](O)[C@H](O)[C@H]3O)c1	–
> 100	> 100	> 100	5.6	CSc1ccc(C2=NO[C@@]3(C2)O[C@H](CO)[C@@H](O)[C@H](O)[C@H]3O)cc1	–
–	–	–	25	OC[C@H]1O[C@@]2(CC(c3cc4ccccc4o3)=NO2)[C@H](O)[C@@H](O)[C@@H]1O	–
> 100	> 100	> 100	13.3	OC[C@H]1O[C@@]2(CC(c3ccc4c(c3)OCCO4)=NO2)[C@H](O)[C@@H](O)[C@@H]1O	–
–	–	–	10	OC[C@H]1O[C@@]2(CC(c3cc4ccccc4s3)=NO2)[C@H](O)[C@@H](O)[C@@H]1O	–
> 100	> 100	> 100	80.5	OC[C@H]1O[C@@]2(CC(c3cc4ccccc4c4ccccc34)=NO2)[C@H](O)[C@@H](O)[C@@H]1O	–
30.1	22.2	13.8	1.54	OC[C@H]1O[C@@]2(CC(c3ccc4cc(O)ccc4c3)=NO2)[C@H](O)[C@@H](O)[C@@H]1O	–
–	–	–	800	OC[C@H]1O[C@@]2(CC(c3c[nH]c4ccccc34)=NO2)[C@H](O)[C@@H](O)[C@@H]1O	–

More lines, now with the values behind:

Compound	IC50 [1] [µM]	IC50 [2] [µM]	IC50 [3] [µM]	IC50 [4] [µM]	other results
OC[C@H]1O[C@@]2(CC(c3nc4ccccc4s3)=NO2)[C@H](O)[C@@H](O)[C@@H]1O	–	–	–	6.1	–
OC[C@H]1O[C@@]2(CC(c3ccc4ccccc4c3)=NO2)[C@H](O)[C@@H](O)[C@@H]1O	36	20	14.2	–	Activity (Rattus norvegicus [5]): 3%; Activity (Rattus norvegicus [6]): 18%; Activity (Rattus norvegicus [7]): 30%; Activity (Rattus norvegicus [8]): 33%; Activity (Rattus norvegicus [9]): 19%; Activity (Rattus norvegicus [10]): Active; Activity (Rattus norvegicus [11]): inactive; Activity (Rattus norvegicus [12]): Dose-dependent effect; Activity (Rattus norvegicus [13]): Active
O=C1CNC(=O)[C@@]2(N1)O[C@H](CO)[C@@H](O)[C@H](O)[C@H]2O	–	–	–	–	Ki [14]: 59.7 µM
COc1ccc2cc(C3=NO[C@@]4(C3)O[C@H](CO)[C@@H](O)[C@H](O)[C@H]4O)ccc2c1	–	–	–	27.7	–
OC[C@H]1O[C@@]2(CC(c3ccc4c(c3)OCO4)=NO2)[C@H](O)[C@@H](O)[C@@H]1O	> 100	> 100	> 100	81.3	–
OC[C@H]1O[C@@]2(CC(c3cc4ccccc4[nH]3)=NO2)[C@H](O)[C@@H](O)[C@@H]1O	–	–	–	280	–
